Among the data in ChEMBL document CHEMBL4837217, “Design, synthesis, in vitro and in vivo biological evaluation of pyranone-piperazine analogs as potent antileishmanial agents” (Eur J Med Chem, 2021) are inhibition, Activity and inhibition in vivo values, retold here.

The structures appear in SMILES notation. The source made the active and inactive calls. The rule behind the calls is not given here.

The subject of assay [1] is Leishmania donovani. As to the kind of experiment: Antileishmanial activity against log phase of Leishmania donovani MHOM/IN/80/Dd8 promastigotes assessed as reduction in cell viability at 50 uM incubated for 72 hrs by MTT assay. Format: functional. An outline of the steps:
(§1)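 Log-phase luciferase-transfected L. donovani Dd8 promastigotes (M199 + 10% FBS, 24 °C) treated with compounds at 25 and 50 µM in DMSO, with 0.1% DMSO vehicle control. After 72 h, MTT added 4 h. Formazan dissolved in DMSO, read at 570 nm. Percent inhibition reported as mean ± SD of at least three independent experiments in replicate.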
In general terms: Tetrazolium assays rely on reduction of a dye to a coloured formazan, in cell work by metabolically active cells.

Assay [2] has as its system Leishmania donovani. Description: Antileishmanial activity against amastigote stage of Leishmania donovani MHOM/IN/80/Dd8 harboring luciferase gene infected in mouse J774 cells assessed as parasite killing at 50 to 100 uM incubated for 72 hrs by Steady-Glo reagent based luciferase assay. To be noted: dose 50-100 µM. In kind it is functional. An outline of the steps: (§2)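 J774 murine macrophages, 4 × 10⁴ cells/well in RPMI with 10% FBS for 24 h, are infected for 24 h at 37 °C, 5% CO₂ with stationary-phase luciferase-transfected L. donovani Dd8 promastigotes at a 1:8 macrophage:parasite ratio. Compounds are dissolved in DMSO. Luminescence is read after Steady-Glo is added in PBS. IC₅₀ is taken from a four-parameter Hill nonlinear regression. Miltefosine is the reference.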

Assay [3] concerns Leishmania donovani. As to the kind of experiment: Induction of apoptosis in Leishmania donovani MHOM/IN/80/Dd8 promastigotes assessed as late apoptotic cells at 50 uM measured after 48 hrs by Alexa fluor488-AnnexinV/PI staining based FACSCalibur flow cytometry analysis (reference value: 0.7%). In kind it is functional. (In general: Flow cytometry measures light scatter and fluorescence of single cells or particles in a stream.)

Assay [4] has as its system Splenocyte. Description: Immunomodulatory activity in BALB/c mouse infected with Leishmania donovani amastigotes assessed as decrease in IL-10 level in splenocytes supernatants at 50 mg/kg, ip for 5 days. Format: functional, organism-based. The following applies: time 5.0 day.
Assay [5] relates to Leishmania donovani. As to the kind of experiment: Induction of mitochondrial membrane potential dysfunction in Leishmania donovani MHOM/IN/80/Dd8 promastigotes assessed as cells with mitochondrial depolarization at 50 uM incubated for 48 hrs by JC1 staining based flow cytometry (reference value: 3.63%). Format: functional. In a few lines: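 Promastigotes (1 × 10^6 cells/mL) exposed to 50 µM for 24–72 h, or to IC50 for 72 h. CCCP (50 µM final) served as depolarization positive control. Cells washed, stained with JC-1 (2 µM final) 30 min at 37 °C, 5% CO2. Red-to-green fluorescence shift measured by flow cytometry.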

The test system of assay [6] is Leishmania donovani. Description: Induction of apoptosis in Leishmania donovani MHOM/IN/80/Dd8 promastigotes assessed as increase in cytochrome c release by measuring increase in cytochrome c level in cytosol at 50 uM incubated for 12 to 72 hrs by Western blot analysis. In kind it is functional, organism-based. To be noted: time 12-72 hrs. In a few lines:
(§3)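 Promastigotes treated with 50 µM for 12, 24, 48 and 72 h, then washed in PBS. Cell fractionation buffer applied 10 min on ice, cells homogenized, centrifuged 10,000 × g for 25 min at 4 °C. Cytosolic and mitochondrial fractions immunoblotted for cytochrome c. Loading controls were actin (cytosol) and COX-4 (mitochondria).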

The subject of assay [7] is Leishmania donovani. As to the kind of experiment: Antileishmanial activity against Leishmania donovani MHOM/IN/80/Dd8 infected in BALB/c mouse assessed as reduction in intracellular amastigote burden in spleen at 50 mg/kg, ip for 5 days and measured at 1 week post-treatment by Giemsa staining based assay relative to control. To be noted: MHOM/IN/80/Dd8, ip, 288 h, time 12 day. In kind it is functional. In a few lines: (§4)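 Female BALB/c mice (20–25 g), 5/group, infected iv with 2 × 10^7 stationary-phase L. donovani promastigotes. Infection confirmed at 2 wk, then 50 mg/kg ip daily for 5 consecutive days. Vehicle was 5% DMSO. Sacrificed day 7 post-treatment. Giemsa-stained liver/spleen impression smears counted as amastigotes/1000 nucleated cells, expressed as LDU (amastigotes per nucleated cell × organ weight in mg), compared with untreated infected controls.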

In assay [8] the test system is Leishmania donovani. As to the kind of experiment: Antileishmanial activity against log phase of Leishmania donovani MHOM/IN/80/Dd8 promastigotes assessed as reduction in cell viability at 25 uM incubated for 72 hrs by MTT assay. Format: functional. An outline of the steps:
as §1

In assay [9] the test system is Leishmania donovani. Description: Induction of apoptosis in Leishmania donovani MHOM/IN/80/Dd8 promastigotes assessed as DNA fragmentation by measuring bright green coloured positive apoptotic nuclei at 50 uM incubated for 72 hrs by TUNEL staining based confocal microscopic analysis. In kind it is functional, organism-based. In a few lines:
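Log-phase promastigotes treated with 50 µM for 72 h, washed, adhered to poly-L-lysine slides and fixed in 4% paraformaldehyde. Permeabilized in ice-cold 70% ethanol 30 min. Labeled with TdT/BrdUTP 60 min at 37 °C, then Alexa Fluor 488 anti-BrdU 30 min and PI/RNase A 30 min. Imaged by confocal microscopy; vehicle was 0.1% DMSO.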

The test system of assay [10] is Leishmania donovani. Description: Antileishmanial activity against Leishmania donovani MHOM/IN/80/Dd8 infected in BALB/c mouse assessed as reduction in intracellular amastigote burden in liver at 50 mg/kg, ip for 5 days and measured at 1 week post-treatment by Giemsa staining based assay relative to control. In kind it is functional. To be noted: MHOM/IN/80/Dd8, ip, 288 h, time 12 day. An outline of the steps: as §4

Assay [11] relates to Leishmania donovani. As to the kind of experiment: Induction of apoptosis in Leishmania donovani MHOM/IN/80/Dd8 promastigotes assessed as early apoptotic cells at 50 uM measured after 24 hrs by Alexa fluor488-AnnexinV/PI staining based FACSCalibur flow cytometry analysis (reference value: 10.3%). Format: functional.
For assay [12], the system named is Splenocyte. As to the kind of experiment: Immunomodulatory activity in BALB/c mouse infected with Leishmania donovani amastigotes assessed as increase in IFN-gamma level in splenocytes supernatants at 50 mg/kg, ip for 5 days. Format: functional, organism-based. The following applies: time 5.0 day.
Assay [13] concerns Leishmania donovani. Description: Induction of apoptosis in Leishmania donovani MHOM/IN/80/Dd8 promastigotes assessed as early apoptotic cells at 50 uM measured after 48 hrs by Alexa fluor488-AnnexinV/PI staining based FACSCalibur flow cytometry analysis (reference value: 10.3%). Format: functional.
Assay [14] concerns Leishmania donovani. As to the kind of experiment: Induction of apoptosis in Leishmania donovani MHOM/IN/80/Dd8 promastigotes assessed as increase in cytochrome c release by measuring decrease in cytochrome c level in mitochondria at 50 uM incubated for 12 to 72 hrs by Western blot analysis. To be noted: time 12-72 hrs. Format: functional, organism-based. In a few lines: as §3
A general note: Immunoblotting shows a protein as a band on a membrane.

Assay [15] relates to Splenocyte. As to the kind of experiment: Immunomodulatory activity in BALB/c mouse infected with Leishmania donovani amastigotes assessed as increase in IL-12 level in splenocytes supernatants at 50 mg/kg, ip for 5 days. Format: functional, organism-based. The following applies: time 5.0 day.
Assay [16] deals with Splenocyte. Description: Immunomodulatory activity in BALB/c mouse infected with Leishmania donovani amastigotes assessed as decrease in TGF-beta level in splenocytes supernatants at 50 mg/kg, ip for 5 days. Format: functional, organism-based. The following applies: time 5.0 day.
In assay [17] the test system is Leishmania donovani. As to the kind of experiment: Antileishmanial activity against amastigote stage of Leishmania donovani MHOM/IN/80/Dd8 harboring luciferase gene infected in mouse J774 cells assessed as parasite growth inhibition at 25 uM incubated for 72 hrs by Steady-Glo reagent based luciferase assay. Format: functional. To be noted: MHOM/IN/80/Dd8, J774. In a few lines:
as §2

Assay [18] concerns Leishmania donovani. Description: Induction of apoptosis in Leishmania donovani MHOM/IN/80/Dd8 promastigotes assessed as late apoptotic cells at 50 uM measured after 72 hrs by Alexa fluor488-AnnexinV/PI staining based FACSCalibur flow cytometry analysis (reference value: 0.7%). Format: functional.
Assay [19] concerns Leishmania donovani. As to the kind of experiment: Induction of apoptosis in Leishmania donovani MHOM/IN/80/Dd8 promastigotes assessed as early apoptotic cells at 50 uM measured after 72 hrs by Alexa fluor488-AnnexinV/PI staining based FACSCalibur flow cytometry analysis (reference value: 10.3%). In kind it is functional.

The inhibition is the change of the read-out against control, counted positive when it falls. Usually inhibition in vivo stands for the change of the read-out against control, counted positive when it falls. For the compound `N#Cc1c(N2CCN(c3ccccc3O)CC2)cc(-c2ccccc2)oc1=O`, in assay [1], the inhibition at 50 µM was found to be 85.2%. The Activity in assay [2] is listed as greater than 89%; in [3] it was 2.3%; in assay [5] it was 54.1%; in [11] it was 15.4%; in assay [13], 39.1%; in assay [18], 13.1%. Further, in [19], the Activity worked out at 41.4%. Besides, the outcome in [4], in [12], in assay [15] and in assay [16] was inactive. Also, the outcome in assay [6], in assay [9] and in [14] was Active. For the same compound, the inhibition in vivo at 50 mg/kg in [7] came to 56.9%; in [10], 67.3%. Moreover, the inhibition at 25 µM in assay [8] stood at 82.7%; in assay [17], 84.2%.
